Laboratory results published in ChEMBL document CHEMBL1157639, “Identification of inhibitors of drug-resistant Candida albicans strains from a library of bicyclic peptidomimetic compounds” (2010).

Tests used:
Format in all cases: functional, Vagina
[1] = tested on: Candida albicans; test: Antifungal activity against pharmacoresistant Candida albicans AIDS68 infected in Wistar rat estrogen-dependent fungal vaginitis model assessed as fungal burden at 10 ug administered intravaginally 1 hr after fungal infection measured on day 1 after infection
How it was run: (§1)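 Oophorectomized female Wistar rats (80-100 g) got 0.5 mg estradiol benzoate s.c. Six days later they were inoculated intravaginally with >10⁷ YPD-grown yeast cells (28 °C, washed, hemocytometer-counted) in 0.1 mL saline. Treatment was given intravaginally at 1, 24 and 48 h post-challenge. Burden was counted by culturing 100 μL vaginal fluid on Sabouraud-chloramphenicol (50 μg/mL) agar, as CFU/mL ×1000, through day 28.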

[2] = tested on: Candida albicans; test: Antifungal activity against pharmacoresistant Candida albicans AIDS68 infected in Wistar rat estrogen-dependent fungal vaginitis model assessed as fungal burden at 10 ug administered intravaginally 48 hrs after fungal infection measured on day 28 after infection; how it was run: as §1
[3] = tested on: Candida albicans; test: Antifungal activity against Candida albicans SA40 infected in Wistar rat estrogen-dependent fungal vaginitis model assessed as fungal burden at 10 ug administered intravaginally 48 hrs after fungal infection measured on day 7 after infection; how it was run: as §1
[4] = tested on: Candida albicans; test: Antifungal activity against Candida albicans SA40 infected in Wistar rat estrogen-dependent fungal vaginitis model assessed as fungal burden at 10 ug administered intravaginally 48 hrs after fungal infection measured on day 5 after infection; how it was run: as §1
[5] = tested on: Candida albicans; test: Antifungal activity against Candida albicans SA40 infected in Wistar rat estrogen-dependent fungal vaginitis model assessed as fungal burden at 10 ug administered intravaginally 1 hr after fungal infection measured within 1 day of infection; how it was run: as §1
[6] = tested on: Candida albicans; test: Antifungal activity against Candida albicans SA40 infected in Wistar rat estrogen-dependent fungal vaginitis model assessed as fungal burden at 10 ug administered intravaginally 24 hrs after fungal infection measured on day 2 after infection; how it was run: as §1
[7] = tested on: Candida albicans; test: Antifungal activity against pharmacoresistant Candida albicans AIDS68 infected in Wistar rat estrogen-dependent fungal vaginitis model assessed as fungal burden at 10 ug administered intravaginally 1 hr after fungal infection measured within 1 day of infection; how it was run: as §1
[8] = tested on: Candida albicans; test: Antifungal activity against Candida albicans SA40 infected in Wistar rat estrogen-dependent fungal vaginitis model assessed as fungal burden at 10 ug administered intravaginally 48 hrs after fungal infection measured on day 14 after infection; how it was run: as §1
[9] = tested on: Candida albicans; test: Antifungal activity against pharmacoresistant Candida albicans AIDS68 infected in Wistar rat estrogen-dependent fungal vaginitis model assessed as fungal burden at 10 ug administered intravaginally 48 hrs after fungal infection measured on day 5 after infection; how it was run: as §1
[10] = tested on: Candida albicans; test: Antifungal activity against pharmacoresistant Candida albicans AIDS68 infected in Wistar rat estrogen-dependent fungal vaginitis model assessed as fungal burden at 10 ug administered intravaginally 24 hrs after fungal infection measured on day 2 after infection; how it was run: as §1
[11] = tested on: Candida albicans; test: Antifungal activity against pharmacoresistant Candida albicans AIDS68 infected in Wistar rat estrogen-dependent fungal vaginitis model assessed as fungal burden at 10 ug administered intravaginally 48 hrs after fungal infection measured on day 21 after infection; how it was run: as §1
[12] = tested on: Candida albicans; test: Antifungal activity against Candida albicans SA40 infected in Wistar rat estrogen-dependent fungal vaginitis model assessed as fungal burden at 10 ug administered intravaginally 48 hrs after fungal infection measured on day 21 after infection; how it was run: as §1
[13] = tested on: Candida albicans; test: Antifungal activity against Candida albicans SA40 infected in Wistar rat estrogen-dependent fungal vaginitis model assessed as fungal burden at 10 ug administered intravaginally 48 hrs after fungal infection measured on day 28 after infection; how it was run: as §1
[14] = tested on: Candida albicans; test: Antifungal activity against pharmacoresistant Candida albicans AIDS68 infected in Wistar rat estrogen-dependent fungal vaginitis model assessed as fungal burden at 10 ug administered intravaginally 48 hrs after fungal infection measured on day 7 after infection; how it was run: as §1
[15] = tested on: Candida albicans; test: Antifungal activity against pharmacoresistant Candida albicans AIDS68 infected in Wistar rat estrogen-dependent fungal vaginitis model assessed as fungal burden at 10 ug administered intravaginally 48 hrs after fungal infection measured on day 14 after infection; how it was run: as §1
[16] = tested on: Candida albicans; test: Antifungal activity against Candida albicans SA40 infected in Wistar rat estrogen-dependent fungal vaginitis model assessed as fungal burden at 10 ug administered intravaginally 1 hr after fungal infection measured on day 1 after infection; how it was run: as §1

## OC(Cn1cncn1)(Cn1cncn1)c1ccc(F)cc1F [FLUCONAZOLE]
[1]
  Activity: 100 ×10³ CFU/ml
[2]
  Activity: 0 ×10³ CFU/ml
[3]
  Activity: 11.7 ×10³ CFU/ml
[4]
  Activity: 25.7 ×10³ CFU/ml
[5]
  Activity: 100 ×10³ CFU/ml
[6]
  Activity: 49.7 ×10³ CFU/ml
[7]
  Activity: >100 ×10³ CFU/ml
[8]
  Activity: 5 ×10³ CFU/ml
[9]
  Activity: 61 ×10³ CFU/ml
[10]
  Activity: 93 ×10³ CFU/ml
[11]
  Activity: 11.7 ×10³ CFU/ml
[12]
  Activity: 1.25 ×10³ CFU/ml
[13]
  Activity: 0 ×10³ CFU/ml
[14]
  Activity: 44 ×10³ CFU/ml
[15]
  Activity: 18.7 ×10³ CFU/ml
[16]
  Activity: 53.5 ×10³ CFU/ml
